Bioassay records (PubChem)
HKDC1 inh: HKDC1 (human) hexokinase inhibition. Q2TB90. recombinant HKDC1, G6PDH/diaphorase resazurin coupled fluorescence. inhibition, % at 20 µM. hit rate 0.16% among 340,000. AID 493160;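 active = inhibition above about 35% when tested at 20 µM, limit read from the data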
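Test system: Recombinant HKDC1 (HK5) hexokinase enzyme, produced in-house | Input: HKDC1 at 5 µg/mL | Buffer or medium: Tris pH 8.0 buffer with MgCl2, Tween-20, BSA, BME | Schedule: 90 min reaction incubation at room temperature, dark | Technique: Resazurin-to-resorufin fluorescence via G6PDH and diaphorase coupling, 525/613 nm | Controls: DMSO wells with and without enzyme mix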
PfG6PD inh: PfG6PD (Plasmodium falciparum) enzyme inhibition. PfGluPho enzyme, NADPH resazurin-diaphorase fluorescence. hit rate 0.78% among 350,000. AID 504690. inhibition, % at 20 µM;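 active = inhibition reaching at least a set limit at 20 µM in the primary screen, cut at about 59% in these data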
ABHD5 PLIN5 PPI: inhibitors of human ABHD5-perilipin-5 interaction; Q00G26+Q8WTS1; Split G. princeps luciferase complementation, luminescence, 4 h; inhibition, % at 4 µM; hit rate 0.78% among 360,000; AID 602281;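 active = inhibition above the mean inhibition across every tested compound plus 3 SD, cut at about 22% in these data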
Exocytosis inh: blocks lytic granule exocytosis; TALL-104 LAMP-1 surface exposure, flow cytometry; cells stimulated with thapsigargin and PMA; AID 651702; hit rate 0.66% among 360,000; inhibition, % at 10 µM;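 active = inhibition above about 55%, limit read from the data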
ABHD5 PLIN5 conf: ABHD5-PLIN5 interaction inhibition, confirmed | inhibition, % at 4 µM | biochemical ABHD5-PLIN5 interaction, luminescence | shares compounds with ABHD5 PLIN5 PPI | hit rate 67% among 2,200; in the data active = inhibition above about 23%
HNF4 split-luc: active in HNF4 split-luciferase counter-screen for ABHD5-PLIN5 inhibitors. shares compounds with ABHD5 PLIN5 PPI. HNF4 dimerization, luminescence, biochemical. inhibition, % at 4 µM. hit rate 77% among 2,200;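 active = mean inhibition across replicate wells exceeding the computed hit threshold, cut at about 13% in these data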;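 note: light from luciferase halves that rejoin when HNF4 fusion proteins dimerize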
Large screens that a line does not name were inactive (follow-up assays come after a bar, where shown); ! = not active in a repeat. This is a sample that favours compounds with a hit; in the whole collection about 2.2% have one here.

O=C(Nc1ccc2nc3n(c(=O)c2c1)CCCCC3)c1c(F)ccc([N+](=O)[O-])c1F	ABHD5 PLIN5 PPI 36 | ABHD5 PLIN5 conf 61 | HNF4 split-luc 56
CC(/C=N/N1CCN(c2ccccc2)CC1)=C\c1ccccc1	none
CN1C(=O)/C(=C\C(=O)c2cccs2)c2ccccc21	ABHD5 PLIN5 PPI 65.2 | ABHD5 PLIN5 conf 67.0 | HNF4 split-luc 86.8
CCCCC(=O)NC(c1ccc(N(C)C)cc1)c1ccc2cccnc2c1O (stereo not given)	ABHD5 PLIN5 PPI 23.4 | ABHD5 PLIN5 conf inactive | HNF4 split-luc inactive
Cc1cccc(C)c1NC(=O)C(CCc1ccccc1)n1c(=O)c(-c2ccccc2)nc2ccccc21 (stereo not given)	ABHD5 PLIN5 PPI 25.6 (no result: HKDC1 inh, PfG6PD inh) | ABHD5 PLIN5 conf 31.2 | HNF4 split-luc 13.0
Cc1cc(C(=O)CCl)c(C)n1CCc1ccc(F)cc1	none
O=C(CSc1nc2sc3c(c2c(=O)n1-c1ccccc1)CCCC3)NCc1ccco1	none
COc1ccc(CC2(C)OC(c3ccccc3)=NN2C(C)=O)cc1 (stereo not given)	none
COC(=O)C1C=CC(OC2OC(COC(C)=O)C(OC(C)=O)C(OC(C)=O)C2OC(C)=O)n2c(=O)n(-c3ccccc3)c(=O)n21 (stereo not given)	ABHD5 PLIN5 PPI 26 | ABHD5 PLIN5 conf inactive | HNF4 split-luc 72
CC[C@@H](C)[C@@H]1CN([C@@H](C)CN2CCC[C@H]2CN2C(N)=NC[C@@H]2Cc2ccccc2)C(=N)N1CCCC1CCCC1	ABHD5 PLIN5 PPI 28.8 | ABHD5 PLIN5 conf inactive | HNF4 split-luc inactive
O=c1c(C(c2ccc(O)cc2)c2c(O)nc3n(c2=O)CCS3)c(O)nc2n1CCS2	ABHD5 PLIN5 PPI 53.1 | ABHD5 PLIN5 conf 89.5 | HNF4 split-luc 79.3
Cc1ccc(S(=O)(=O)c2ccc([N+](=O)[O-])cn2)cc1	ABHD5 PLIN5 PPI 48.5 | ABHD5 PLIN5 conf 74.6 | HNF4 split-luc 112.3
CC(=O)NS(=O)(=O)c1ccc(NC(=O)/C=C/c2ccc(C)o2)cc1	ABHD5 PLIN5 PPI 28 | ABHD5 PLIN5 conf 50 | HNF4 split-luc 62
CCn1cc(CN2CCCC(C(=O)Nc3cccc(-c4cc5ccccc5[nH]4)c3)C2)c(C)n1 (stereo not given)	ABHD5 PLIN5 PPI 31 | ABHD5 PLIN5 conf inactive | HNF4 split-luc inactive
Cc1ccc(Oc2c(C(N)=O)cc([N+](=O)[O-])cc2[N+](=O)[O-])cc1	ABHD5 PLIN5 PPI 63.1 | ABHD5 PLIN5 conf 94.7 | HNF4 split-luc 74.1
O=C1NC(=S)S/C1=C/c1ccc(N2CCOCC2)o1	ABHD5 PLIN5 PPI 44 | ABHD5 PLIN5 conf 42 | HNF4 split-luc 106
Fc1ccc2c(c1)Sc1ccc(Cl)cc1CC2N1CCN(CCC2OCCO2)CC1 (stereo not given)	none
O=C(NCC(=O)N1CCN(S(=O)(=O)c2ccccc2F)CC1)c1ccc(Br)o1	none
O=C1N/C(=C/c2ccc(N3CCOCC3)o2)C(=O)N1c1ccccc1	ABHD5 PLIN5 PPI 80 | ABHD5 PLIN5 conf 63 | HNF4 split-luc 99
COc1ccc(N2C(=O)c3ccccc3NC(=O)C2C(=O)Nc2ccc3c(c2)OCCO3)cc1 (stereo not given)	none (no result: HKDC1 inh, PfG6PD inh)
Cc1[nH]n(-c2ccccc2)c(=O)c1/C=N/NC(=O)c1ccc(O)cc1O	none
Cc1ccc(S(=O)(=O)N[C@H](C(=O)N2CCC(C(=O)N[C@@H](CCC(N)=O)C(=O)O)CC2)C(C)C)cc1	none
Cc1c(Cl)cccc1NC(=O)C1=COCCO1	none
CN(C(=O)C=Cc1ccccc1)c1ccccc1	none
Cc1noc(/C=C/c2cccnc2)c1[N+](=O)[O-]	ABHD5 PLIN5 PPI 37 | ABHD5 PLIN5 conf 48 | HNF4 split-luc 33
COc1ccc(C(=O)OCC(=O)N2CCN(S(=O)(=O)c3ccc(C)cc3)CC2)cc1[N+](=O)[O-]	ABHD5 PLIN5 PPI 85.7 | ABHD5 PLIN5 conf inactive | HNF4 split-luc inactive
Cc1cc(N/N=C/c2cccc(Cl)c2)nc(NCc2ccccc2)n1	none
CC(=O)Oc1c(Cl)c(N2CCOCC2)c(OC(C)=O)c2ccccc12	ABHD5 PLIN5 PPI 35.7 | ABHD5 PLIN5 conf 79.1 | HNF4 split-luc inactive
CC1CCC/C=C/C(=O)c2c(O)cc(O)cc2CC(=O)O1 (stereo not given)	ABHD5 PLIN5 PPI 32 | ABHD5 PLIN5 conf 54 | HNF4 split-luc 70
O=C(Cc1ccc(Br)cc1)OCC(=O)c1ccc[nH]1	none
O=c1[nH]c(/C=C/c2ccccc2)c([N+](=O)[O-])c(=O)[nH]1	ABHD5 PLIN5 PPI 27 | ABHD5 PLIN5 conf 73 | HNF4 split-luc 62
O=C1OC(O)c2cccc3cccc1c23 (stereo not given)	none (no result: HKDC1 inh)
COC(=O)N/N=C/c1ccc(-c2cccc(Cl)c2)o1	none
O=C(c1ccccc1)c1cc(Cl)ccc1N1C(=O)C=CC1=O	PfG6PD inh 112, ABHD5 PLIN5 PPI 38 | ABHD5 PLIN5 conf 47 | HNF4 split-luc 98
CN1\C(=C/C=C/C=C/C=[N+](C)C)C(C)(C)c2ccccc21	ABHD5 PLIN5 PPI 24 | ABHD5 PLIN5 conf 49 | HNF4 split-luc 38
O=C(NCc1ccccc1CN1CCCC1)c1ccc(Cl)c(S(=O)(=O)N2CCCC2)c1	none
Cc1ccc2c(c1)/C(=C/c1ccccc1F)C(=O)N2	ABHD5 PLIN5 PPI 31 | ABHD5 PLIN5 conf 44 | HNF4 split-luc 39
CCOc1cc(N)c(Cl)cc1C(=O)NCC1CN(Cc2ccc(F)cc2)CCO1 (stereo not given)	ABHD5 PLIN5 PPI 71 | ABHD5 PLIN5 conf 78 | HNF4 split-luc 33
O=C(CCN1CCC2CCC(C2)C1)c1ccccc1 (stereo not given)	none
O=C(COc1ccc(/C=C\[N+](=O)[O-])cc1)N1CCOCC1	none
CCN(CC(=O)Nc1cccc(C(C)=O)c1)S(=O)(=O)c1ccc(C)cc1	none
CC[C@@H](C)[C@@H]1CN([C@@H](C)CN2CCC[C@H]2CN2C(N)=NC[C@@H]2Cc2ccccc2)C(=N)N1CCc1ccc(Cl)c(Cl)c1	ABHD5 PLIN5 PPI 34.1 | ABHD5 PLIN5 conf inactive | HNF4 split-luc inactive
Cc1ccsc1C(=O)Nc1ccc(S(=O)(=O)N2CCOCC2)cc1	none
CNc1ccccc(C(=O)/C=C/c2ccccc2OC)c1=O	ABHD5 PLIN5 PPI 31.6 | ABHD5 PLIN5 conf 68.7 | HNF4 split-luc 48.2
CN(Cc1ccccc1)C(=O)[C@@H]1CCCN1C(=O)[C@@H]1CCCN1C(=O)OC(C)(C)C	none (no result: HKDC1 inh, PfG6PD inh)
COc1ccc(NC(=O)N(C2CCCCC2)C(C)c2ccco2)c(OC)c1 (stereo not given)	none
CN(C)CCn1cnc2c(c1=N)C(c1ccccc1)c1ccc3ccccc3c1O2 (stereo not given)	ABHD5 PLIN5 PPI 26 | ABHD5 PLIN5 conf inactive | HNF4 split-luc inactive
O=c1[nH]c(/C=C/c2cccnc2)c([N+](=O)[O-])c(=O)[nH]1	ABHD5 PLIN5 PPI 40 | ABHD5 PLIN5 conf 56 | HNF4 split-luc 41
N#CCc1c(C#N)c(N)nc(N2CCN(Cc3ccc4c(c3)OCO4)CC2)c1C#N	ABHD5 PLIN5 PPI 26.0 | ABHD5 PLIN5 conf inactive | HNF4 split-luc inactive
O=C(C=Cc1ccccn1)c1ccccc1O	ABHD5 PLIN5 PPI 67 | ABHD5 PLIN5 conf 99 | HNF4 split-luc 89
Cc1ccc(CNC(=O)c2ccc([N+](=O)[O-])o2)cc1	none
